Converted amounts (≈) assume the structure as drawn.
Legend:
[1] = test system: Mycobacterium tuberculosis; test: Antitubercular activity against Mycobacterium tuberculosis H37Rv incubated at 37 degC for 7 days by microplate alamar blue assay; format: functional; conditions: for MIC: Mycobacterium tuberculosis, H37Rv, 168 h
In short: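 Mtb H37Rv was grown in 7H9 broth with glycerol, Casitone, 10% OADC and 0.05% Tween 80 to OD600 0.4. Compounds were 2-fold serially diluted from DMSO stocks in 7H9, and wells were inoculated at 2 × 10⁵ CFU/mL. After 7 days at 37 °C, Alamar Blue was added and read after a further 24 h. MIC was the lowest concentration preventing the blue-to-pink change.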

[2] = test system: Mycobacterium tuberculosis; test: Antitubercular activity against Mycobacterium tuberculosis H37Rv incubated at 37 degC for 14 days in presence of 40% human serum by microplate alamar blue assay; format: functional; conditions: 336 h
In short: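 This is the MABA run in 7H9 broth containing 40% human serum. Compounds were 2-fold serially diluted, and wells were inoculated with H37Rv at 2 × 10⁵ CFU/mL. Incubation was at 37 °C for 14 days, then Alamar Blue was added. MIC was the lowest concentration preventing the blue-to-pink colour change.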

[3] = test system: Vero; test: Cytotoxicity against african green monkey Vero cells; format: cell-based, Chlorocebus sabaeus
[4] = test system: Mycobacterium tuberculosis; test: Antitubercular activity against non-replicating Mycobacterium tuberculosis H37Rv incubated for 10 days by LORA method; format: functional; conditions: 240 h
In short: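 H37Rv carrying pFCA-luxAB was adapted to low oxygen by gradual self-depletion in a sealed, slowly stirred flask. It was then exposed to compounds for 10 days under anaerobic conditions. Cultures recovered for 28 h in ambient oxygen before n-decanal substrate was added and luminescence read. MIC was the lowest concentration giving a 90% reduction in luminescence versus untreated controls.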

[5] = Chlorocebus sabaeus, Vero, read-out: IC50

| Structure (SMILES) | MIC [1] | MIC [2] | IC50 [3, 5] | MIC90 [4] | MBC90 [1] | IC50 ([3]; vero) |
| --- | --- | --- | --- | --- | --- | --- |
| O=C1c2ccccc2-n2c1nc1ncccc1c2=O | 4 µg/mL (≈ 16 µM) | 8 µg/mL | 24 µg/mL (≈ 96.3 µM) | 23 µg/mL (≈ 92.3 µM) |  |  |
| O=C1c2cc(F)ccc2-n2c1nc1ncccc1c2=O | 1 µg/mL (≈ 3.74 µM) | 2 µg/mL | 0.3 µg/mL (≈ 1.12 µM) |  | 1 µg/mL (≈ 3.74 µM) |  |
| O=C1c2ccc(N3CCOCC3)cc2-n2c1nc1ccncc1c2=O | 32 µg/mL (≈ 95.7 µM) | > 32 µg/mL | > 20 µg/mL |  |  |  |
| O=C1C2=Nc3ccncc3CN2c2ccc(Cl)cc21 | 2 µg/mL (≈ 7.42 µM) |  | 3.7 µg/mL (≈ 13.7 µM) | 8.3 µg/mL (≈ 30.8 µM) |  |  |
| O=C1C2=Nc3ccncc3CN2c2ccccc21 | 16 µg/mL (≈ 68 µM) |  | > 20 µg/mL | > 20 µg/mL |  |  |
| O=C1C2=Nc3ccccc3CN2c2ccccc21 | 1 µg/mL (≈ 4.27 µM) | 2 µg/mL | 42 µg/mL (≈ 179 µM) | 20 µg/mL (≈ 85.4 µM) |  |  |
| O=C1C2=Nc3ccccc3CN2c2ccc(OC(F)(F)F)cc21 | 0.125 µg/mL (≈ 0.393 µM) | 0.5 µg/mL | 1.3 µg/mL (≈ 4.08 µM) |  |  |  |
| O=C1c2ccccc2-n2c1nc1ccncc1c2=O | 0.5 µg/mL (≈ 2.01 µM) | 0.25 µg/mL | 5.3 µg/mL (≈ 21.3 µM) | 1.6 µg/mL (≈ 6.42 µM) |  |  |
| O=C1c2cc(Cl)ccc2-n2c1nc1ccncc1c2=O | 0.25 µg/mL (≈ 0.881 µM) | 0.25 µg/mL | 8.5 µg/mL (≈ 30 µM) | 0.68 µg/mL (≈ 2.4 µM) |  |  |
| O=C1c2ccc(N3CCNCC3)cc2-n2c1nc1ccncc1c2=O | > 4 µg/mL | > 4 µg/mL | 11 µg/mL (≈ 33 µM) |  |  |  |
| O=C1c2ccc(N3CCCCC3)cc2-n2c1nc1ccncc1c2=O | 16 µg/mL (≈ 48.1 µM) | > 32 µg/mL | 20 µg/mL (≈ 60.2 µM) |  |  |  |
| CC(C)(C)OC(=O)N1CCN(c2ccc3c(c2)-n2c(nc4ccncc4c2=O)C3=O)CC1 | 16 µg/mL (≈ 36.9 µM) | > 32 µg/mL | 24 µg/mL (≈ 55.4 µM) |  |  |  |
| O=C1c2ccc(Cl)cc2-n2c1nc1ccncc1c2=O | 0.125 µg/mL (≈ 0.441 µM) | 1 µg/mL | 9 µg/mL (≈ 31.7 µM) |  |  |  |
| O=C1c2cc(Br)ccc2-n2c1nc1ncccc1c2=O | 16 µg/mL (≈ 48.8 µM) | 32 µg/mL | > 20 µg/mL |  |  |  |
| O=C1c2ccc(N3CCCCC3)cc2-n2c1nc1ncccc1c2=O | 4 µg/mL (≈ 12 µM) | 16 µg/mL | 81 µg/mL (≈ 244 µM) |  |  |  |
| O=C1c2ccc(N3CCOCC3)cc2-n2c1nc1ncccc1c2=O |  |  |  |  |  | ND(Insoluble) |
| CC(C)(C)OC(=O)N1CCN(c2ccc3c(c2)-n2c(nc4ncccc4c2=O)C3=O)CC1 |  |  |  |  |  | ND(Insoluble) |
| O=C1c2cc(OC(F)(F)F)ccc2-n2c1nc1cnccc1c2=O | 0.125 µg/mL (≈ 0.375 µM) | 0.25 µg/mL | 5.4 µg/mL (≈ 16.2 µM) | 1.5 µg/mL (≈ 4.5 µM) |  |  |
| O=C1c2cc(OC(F)(F)F)ccc2-n2c1nc1ccncc1c2=O | 0.063 µg/mL (≈ 0.189 µM) | 0.5 µg/mL | 5.7 µg/mL (≈ 17.1 µM) | 0.64 µg/mL (≈ 1.92 µM) | 0.125 µg/mL (≈ 0.375 µM) |  |
| O=C1c2cc(C(=O)N3CCOCC3)ccc2-n2c1nc1ccccc1c2=O | 8 µg/mL (≈ 22.1 µM) | 32 µg/mL | > 10 µg/mL | > 10 µg/mL |  |  |

| Structure (SMILES) | MIC [1] | MIC [2] | IC50 [3, 5] | MIC90 [4] | MBC90 [1] | IC50 ([3]; vero) |
| --- | --- | --- | --- | --- | --- | --- |
| O=C1c2ccc(N3CCCCC3)cc2-n2c1nc1ccccc1c2=O | > 128 µg/mL | > 128 µg/mL | 18 µg/mL (≈ 54.3 µM) |  |  |  |
| O=C1c2ccc(N3CCCC3)cc2-n2c1nc1ccccc1c2=O |  |  |  |  |  | ND(Insoluble) |
| O=C1c2ccc(N3CCC(O)C3)cc2-n2c1nc1ccccc1c2=O (stereo not given) | 8 µg/mL (≈ 24 µM) | 8 µg/mL | 27 µg/mL (≈ 81 µM) |  |  |  |
| O=C1c2ccc(N3CCC(O)CC3)cc2-n2c1nc1ccccc1c2=O | 16 µg/mL (≈ 46.1 µM) | 16 µg/mL | 31 µg/mL (≈ 89.2 µM) |  |  |  |
| CCOC(=O)c1ccc2c(c1)C(=O)c1nc3c(OC)cccc3c(=O)n1-2 | 0.125 µg/mL (≈ 0.357 µM) | 4 µg/mL | 16 µg/mL (≈ 45.7 µM) |  | 1 µg/mL (≈ 2.85 µM) |  |
| Cl.O=C1c2ccc(N3CCNCC3)cc2-n2c1nc1ccccc1c2=O | 8 µg/mL | 8 µg/mL | 16 µg/mL |  | >16 µg/mL |  |
| O=C1c2ccc(N3CCNCC3)cc2-n2c1nc1ccccc1c2=O | 0.5 µg/mL (≈ 1.5 µM) | > 2 µg/mL | > 2 µg/mL |  | >2 µg/mL |  |
| CCN(CCN(C)C)c1ccc2nc3n(c(=O)c2c1)-c1ccc(Cl)cc1C3=O | 16 µg/mL (≈ 40.3 µM) | 16 µg/mL | 32 µg/mL (≈ 80.6 µM) |  | 4 µg/mL (≈ 10.1 µM) |  |
| O=C1c2cc(OC(F)(F)F)ccc2-n2c1nc1ncccc1c2=O | 0.25 µg/mL (≈ 0.75 µM) | 0.5 µg/mL | 7.6 µg/mL (≈ 22.8 µM) | 2.5 µg/mL (≈ 7.5 µM) |  |  |
| O=C1C2=Nc3ncccc3CN2c2ccc(OC(F)(F)F)cc21 | 16 µg/mL (≈ 50.1 µM) |  | 4.4 µg/mL (≈ 13.8 µM) |  |  |  |
| O=C1C2=Nc3ncccc3CN2c2ccccc21 | 32 µg/mL (≈ 136 µM) |  | 4.8 µg/mL (≈ 20.4 µM) |  |  |  |
| O=C1C2=Nc3ncccc3CN2c2ccc(Cl)cc21 | 16 µg/mL (≈ 59.3 µM) |  | > 10 µg/mL |  |  |  |
| O=C1C2=Nc3ccncc3CN2c2ccc(OC(F)(F)F)cc21 | 2 µg/mL (≈ 6.26 µM) |  | 5.2 µg/mL (≈ 16.3 µM) | 9 µg/mL (≈ 28.2 µM) |  |  |
| COc1ccc2c(c1)C(=O)c1nc3ccccc3c(=O)n1-2 | 1 µg/mL (≈ 3.59 µM) | 2 µg/mL | 5.5 µg/mL (≈ 19.8 µM) |  | 0.5 µg/mL (≈ 1.8 µM) |  |
| O=C1c2ccccc2-n2c1nc1ccc([N+](=O)[O-])cc1c2=O | 16 µg/mL (≈ 54.6 µM) | 32 µg/mL | 64 µg/mL (≈ 218 µM) |  | 32 µg/mL (≈ 109 µM) |  |
| O=C1c2ccc(Cl)cc2-n2c1nc1ncccc1c2=O | 1 µg/mL (≈ 3.53 µM) | 2 µg/mL | 7 µg/mL (≈ 24.7 µM) |  |  |  |
| O=C1c2cc([N+](=O)[O-])ccc2-n2c1nc1ncccc1c2=O | 0.5 µg/mL (≈ 1.7 µM) | 4 µg/mL | < 0.2 µg/mL |  | 4 µg/mL (≈ 13.6 µM) |  |
| Nc1ccc2c(c1)C(=O)c1nc3ccccc3c(=O)n1-2 | 8 µg/mL (≈ 30.4 µM) | 16 µg/mL |  |  |  |  |
| CS(=O)(=O)Nc1ccc2c(c1)C(=O)c1nc3ccccc3c(=O)n1-2 | 4 µg/mL (≈ 11.7 µM) | > 8 µg/mL | > 8 µg/mL |  | 2 µg/mL (≈ 5.86 µM) |  |
